1 compound from ChEMBL document CHEMBL5260822, “Structure-based design and synthesis of 2,4-diaminopyrimidines as EGFR L858R/T790M selective inhibitors for NSCLC” (Eur J Med Chem, 2017) can be followed below.

In data set [1] the test system is NCI-H1975. Description: Antitumor activity against human NCI-H1975 cells harboring EGFR L858R/T790M mutant xenografted in BALB/c nude mouse assessed as tumor cell proliferation at 15 to 30 mg/kg, po for 18 days by Ki-67 staining based immunohistochemical analysis. Format: functional, organism-based. The note with it: dose 15-30 mg/kg, time 18.0 day. The method, boiled down:
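H1975 xenograft tumors from nude mice (n = 6/group, daily dosing 18 days) were harvested, fixed in 10% formalin, paraffin-embedded and cut into 5 µm sections. Sections deparaffinized and incubated with primary anti-Ki-67 antibody at room temperature; immunoreactivity visualized with DAB.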
(Xenograft models place foreign cells or tissue in a host animal.)

A short description of data set [2]: Toxicity in BALB/c nude mouse xenografted with human NCI-H1975 cells harboring EGFR L858R/T790M mutant assessed as mortality at 15 to 30 mg/kg, po for 18 days. The class given is organism-based. The note with it: in vivo, 432 h, dose 15-30 mg/kg, time 18 day. Put shortly:
(§1)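 Female BALB/cA nu/nu mice were given 1 × 10^6 H1975 cells in 0.1 mL PBS subcutaneously in the right flank. At an average tumour volume of 100 mm3 (about 18 days post-implantation) they were randomised, n = 6 per group. Groups received 15 or 30 mg/kg/day for 18 consecutive days or vehicle. Mice were kept at constant room temperature, 12/12-h light/dark, with standard diet and water ad lib.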

The nature of data set [3]: Toxicity in BALB/c nude mouse xenografted with human NCI-H1975 cells harboring EGFR L858R/T790M mutant assessed as morphological changes in kidney at 15 to 30 mg/kg, po for 18 days by hematoxylin and eosin staining based microscopic analysis. Conditions: in vivo, 432 h, dose 15-30 mg/kg, time 18 day. The class given is organism-based. The method, boiled down:
(§2)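 H1975 subcutaneous xenografts were grown in female BALB/cA nu/nu mice (n = 6 per group), dosed at 15 or 30 mg/kg/day for 18 days or with vehicle. At the end the mice were sacrificed. Heart, kidney and liver were harvested, processed and stained with hematoxylin and eosin for routine histological examination.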

Data set [4] is described as follows: AUC (0 to infinity) in Sprague-Dawley rat at 1 mg/kg, iv and measured after 24 hrs by LC-MS/MS analysis. Format: ADME, organism-based. Details: time 24 hrs, dose 1 mg/kg, route iv. The note with it: in vivo.
Data set [5] in a line: Toxicity in BALB/c nude mouse xenografted with human NCI-H1975 cells harboring EGFR L858R/T790M mutant assessed as body weight loss at 15 to 30 mg/kg, po for 18 days. The note with it: in vivo, 432 h, dose 15-30 mg/kg, time 18 day. Format: organism-based. Put shortly: as §1
Data set [6] can be described thus: AUC (0 to infinity) in Sprague-Dawley rat at 10 mg/kg, po and measured after 24 hrs by LC-MS/MS analysis. The class given is ADME, organism-based. More on the design: dose 10 mg/kg, time 24 hrs, route po. The note with it: in vivo. Put shortly:
(§3)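 Male Sprague–Dawley rats (190–220 g) dosed by oral gavage at 10 mg/kg in 5% DMSO / 95% HP-β-CD aqueous solution (20%); iv reference arm at 1 mg/kg. Blood sampled at 0.25, 0.5, 1, 2, 4, 6, 8 and 24 h, centrifuged (8000 × g, 6 min), and plasma quantified by LC–MS/MS.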

Data set [7] relates to Epidermal growth factor receptor (Homo sapiens), P00533 [L858R,T790M]. Put plainly: In vivo inhibition of EGFR in BALB/c nude mouse xenografted with human NCI-H1975 cells harboring EGFR L858R/T790M mutant assessed as decrease in phosphorylated-EGFR level at 15 to 30 mg/kg, po for 18 days by western blot analysis. Format: functional, organism-based. Conditions: dose 15-30 mg/kg, time 18.0 day.
Chain of Epidermal growth factor receptor (Homo sapiens), P00533 [L858R,T790M] (P00533 whole entry T790M/L858R, looked up): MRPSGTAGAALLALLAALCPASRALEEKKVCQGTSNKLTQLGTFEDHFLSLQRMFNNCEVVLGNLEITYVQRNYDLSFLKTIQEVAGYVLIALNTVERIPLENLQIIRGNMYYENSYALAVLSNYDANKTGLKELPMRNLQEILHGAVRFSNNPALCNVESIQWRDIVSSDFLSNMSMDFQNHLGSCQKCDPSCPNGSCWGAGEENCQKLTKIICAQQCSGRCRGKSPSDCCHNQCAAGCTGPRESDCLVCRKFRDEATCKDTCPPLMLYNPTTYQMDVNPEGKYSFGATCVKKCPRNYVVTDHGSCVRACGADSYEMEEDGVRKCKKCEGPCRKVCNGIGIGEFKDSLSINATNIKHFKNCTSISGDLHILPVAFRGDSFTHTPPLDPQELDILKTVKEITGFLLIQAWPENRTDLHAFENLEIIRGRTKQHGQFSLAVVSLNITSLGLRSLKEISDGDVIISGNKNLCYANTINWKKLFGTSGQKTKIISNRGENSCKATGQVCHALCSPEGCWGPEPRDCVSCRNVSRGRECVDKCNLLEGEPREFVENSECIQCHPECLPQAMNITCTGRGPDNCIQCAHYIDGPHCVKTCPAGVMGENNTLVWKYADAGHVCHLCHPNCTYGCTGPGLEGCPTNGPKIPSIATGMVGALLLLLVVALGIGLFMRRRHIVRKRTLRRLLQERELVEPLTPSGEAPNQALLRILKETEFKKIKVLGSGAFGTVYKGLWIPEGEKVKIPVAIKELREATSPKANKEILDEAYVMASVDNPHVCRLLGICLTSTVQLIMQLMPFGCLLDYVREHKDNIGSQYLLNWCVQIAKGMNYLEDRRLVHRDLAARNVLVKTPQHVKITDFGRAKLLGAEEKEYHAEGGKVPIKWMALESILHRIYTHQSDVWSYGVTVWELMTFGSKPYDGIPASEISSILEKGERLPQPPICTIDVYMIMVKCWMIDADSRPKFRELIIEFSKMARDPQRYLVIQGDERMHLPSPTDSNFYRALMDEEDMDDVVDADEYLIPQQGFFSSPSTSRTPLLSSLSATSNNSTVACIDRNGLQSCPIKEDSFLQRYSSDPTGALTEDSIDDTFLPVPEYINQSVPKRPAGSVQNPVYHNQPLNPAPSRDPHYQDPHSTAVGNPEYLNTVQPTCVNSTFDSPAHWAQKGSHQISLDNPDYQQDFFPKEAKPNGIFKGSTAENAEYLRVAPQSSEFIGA

In data set [8] the test system is NCI-H1975. Put plainly: Inhibition of Erk signalling in EGF-stimulated human NCI-H1975 cells harboring EGFR L858R/T790M double mutant assessed as decrease in p-ERK level at 0.1 to 100 nM and measured after 2 hrs by Western blot analysis. Conditions: dose 0.1-100 nM. The class given is cell-based. Put shortly: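 Cells treated with compound for 2 h, then stimulated with EGF for 15 min and lysed. Lysates cleared at 12,000 × g (10 min, 4 °C), protein measured by Bradford assay, and equal amounts run on 8% SDS-PAGE and blotted to nitrocellulose. Probed for p-EGFR (Y1068), EGFR, p-ERK (T202/Y204), ERK, with tubulin or GAPDH as loading controls.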
On the technique in general: Immunoblotting shows a protein as a band on a membrane.

Data set [9] in a line: Oral bioavailability in Sprague-Dawley rat at 10 mg/kg and measured after 24 hrs by LC-MS/MS analysis. Format: ADME, organism-based. The note with it: in vivo. The method, boiled down:
as §3

Data set [10] can be described thus: Toxicity in BALB/c nude mouse xenografted with human NCI-H1975 cells harboring EGFR L858R/T790M mutant assessed as morphological changes in heart at 15 to 30 mg/kg, po for 18 days by hematoxylin and eosin staining based microscopic analysis. The note with it: in vivo, 432 h, dose 15-30 mg/kg, time 18 day. Format: organism-based. The method, boiled down: as §2

The target in data set [11] is T1, Tyrosine-protein kinase JAK3 (Homo sapiens) (UniProt P52333).
T1 sequence (whole entry): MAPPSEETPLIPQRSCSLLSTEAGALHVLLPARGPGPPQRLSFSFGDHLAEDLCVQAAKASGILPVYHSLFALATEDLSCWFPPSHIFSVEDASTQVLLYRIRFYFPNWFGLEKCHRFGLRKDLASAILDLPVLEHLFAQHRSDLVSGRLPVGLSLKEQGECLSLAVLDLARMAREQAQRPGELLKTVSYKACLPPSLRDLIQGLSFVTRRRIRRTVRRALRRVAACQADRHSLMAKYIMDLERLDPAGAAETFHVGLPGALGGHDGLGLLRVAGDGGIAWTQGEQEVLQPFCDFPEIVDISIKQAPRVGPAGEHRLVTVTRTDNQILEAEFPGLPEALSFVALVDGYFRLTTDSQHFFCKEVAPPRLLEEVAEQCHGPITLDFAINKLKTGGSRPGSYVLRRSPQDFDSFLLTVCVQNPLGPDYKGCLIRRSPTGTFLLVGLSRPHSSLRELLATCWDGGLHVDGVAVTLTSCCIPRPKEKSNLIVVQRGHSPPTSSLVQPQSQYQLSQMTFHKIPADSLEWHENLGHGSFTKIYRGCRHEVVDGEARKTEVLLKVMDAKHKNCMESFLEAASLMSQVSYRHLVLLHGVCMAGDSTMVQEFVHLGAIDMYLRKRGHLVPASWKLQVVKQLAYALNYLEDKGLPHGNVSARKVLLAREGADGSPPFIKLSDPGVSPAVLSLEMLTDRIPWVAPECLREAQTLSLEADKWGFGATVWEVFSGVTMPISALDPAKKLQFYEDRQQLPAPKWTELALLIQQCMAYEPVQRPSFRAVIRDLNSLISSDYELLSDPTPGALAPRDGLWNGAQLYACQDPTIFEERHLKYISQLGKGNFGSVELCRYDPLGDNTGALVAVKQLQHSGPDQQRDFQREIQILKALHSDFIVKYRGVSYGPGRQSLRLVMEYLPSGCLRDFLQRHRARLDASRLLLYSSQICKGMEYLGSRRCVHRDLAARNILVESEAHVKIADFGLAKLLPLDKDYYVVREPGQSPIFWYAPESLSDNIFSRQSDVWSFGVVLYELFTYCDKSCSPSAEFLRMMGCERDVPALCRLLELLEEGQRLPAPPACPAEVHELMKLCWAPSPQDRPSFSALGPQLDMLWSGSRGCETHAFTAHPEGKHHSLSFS
Description: Inhibition of JAK3 (unknown origin) at 1000 nM by DiscoverX KINOMEscan assay relative to control; values are per cent of control.

The source made the active and inactive calls. The rule behind the calls is not given here. Bounds are passed on as bounds.

For `C=CC(=O)Nc1cc(Nc2ncc(Br)c(Nc3ccc4ccn(C)c4c3)n2)c(OC)cc1N1CCN(C)CC1`, the result in the data set on NCI-H1975 [1] was Active. Moreover, the Activity result in data set [2], in data set [3], in data set [5] and in data set [10] was “Non-Toxic” in each case. The AUC (usually concentration integrated over time) came to 515 ng·h/mL in data set [4] and 52.3 ng·h/mL in [6]. The inhibition result in data set [7] was “Active”. In addition, the inhibition entry with NCI-H1975 [8] is “Dose-Dependent Effect”. Further, the F in data set [9] worked out at 52.3%. The residual activity (in general, what remains of the control signal, in per cent) in [11] is under 1%.
